Source: ChEMBL document CHEMBL4033786, “Discovery of Novel 1-Cyclopentenyl-3-phenylureas as Selective, Brain Penetrant, and Orally Bioavailable CXCR2 Antagonists” (J Med Chem, 2018)

Experiments:
[1] = Oral bioavailability in dog at 1.29 mg/kg measured up to 4 hrs after dose; assay type: ADME, organism-based, Canis lupus familiaris; settings: in vivo
Brain = assay: Dose normalized AUC (0 to 7 hrs) in Han-Wistar SOA rat model brain at 2 mg/kg administered via oral gavage by UPLC/MS/MS analysis; assay type: ADME, organism-based; settings: in vivo
Method in brief: (§1)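 Male Han-Wistar rats were given 2 mg/kg by oral gavage as a suspension in DMSO:1% methylcellulose (1:99). Blood (cardiac puncture, EDTA-K2, under isoflurane) and brains were collected at 0.25–7 h. Brain was homogenised in 3-fold PBS, samples were protein-precipitated and quantified by UPLC/MS/MS.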

[2] = biological target: T1, C-C chemokine receptor type 8 (Homo sapiens, UniProt P51685); assay: Agonist activity at CCR8 (unknown origin)
T1 sequence (P51685 whole entry): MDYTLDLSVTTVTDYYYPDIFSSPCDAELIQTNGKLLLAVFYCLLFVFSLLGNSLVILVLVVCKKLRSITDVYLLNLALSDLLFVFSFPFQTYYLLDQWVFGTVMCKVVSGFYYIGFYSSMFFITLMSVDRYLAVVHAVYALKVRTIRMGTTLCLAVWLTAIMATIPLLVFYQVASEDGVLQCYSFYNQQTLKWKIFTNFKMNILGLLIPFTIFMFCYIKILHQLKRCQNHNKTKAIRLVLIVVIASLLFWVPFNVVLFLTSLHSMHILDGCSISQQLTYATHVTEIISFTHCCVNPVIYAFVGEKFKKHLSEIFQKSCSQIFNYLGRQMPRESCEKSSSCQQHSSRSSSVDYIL
Method in brief: (§2)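 β-arrestin assays run in both agonist and antagonist modes across a panel of 18 CXC and CC chemokine receptors.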

[3] = biological target: C-C chemokine receptor type 4 (Homo sapiens, UniProt P51679); assay: Antagonist activity at CCR4 (unknown origin); method in brief: as §2
Sequence of C-C chemokine receptor type 4 (P51679 whole entry): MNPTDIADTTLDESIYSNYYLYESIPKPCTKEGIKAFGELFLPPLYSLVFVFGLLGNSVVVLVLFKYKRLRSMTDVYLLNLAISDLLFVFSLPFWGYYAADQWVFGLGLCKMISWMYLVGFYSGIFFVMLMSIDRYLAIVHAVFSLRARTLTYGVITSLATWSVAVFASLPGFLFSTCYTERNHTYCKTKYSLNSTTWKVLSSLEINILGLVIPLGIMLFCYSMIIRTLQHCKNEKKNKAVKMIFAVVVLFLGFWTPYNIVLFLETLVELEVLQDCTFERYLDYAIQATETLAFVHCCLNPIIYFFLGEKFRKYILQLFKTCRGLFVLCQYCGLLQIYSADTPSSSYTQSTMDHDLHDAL

[4] = biological target: C-C chemokine receptor type 2 (Homo sapiens, UniProt P41597); assay: Agonist activity at CCR2 (unknown origin); method in brief: as §2
Sequence of C-C chemokine receptor type 2 (P41597 whole entry): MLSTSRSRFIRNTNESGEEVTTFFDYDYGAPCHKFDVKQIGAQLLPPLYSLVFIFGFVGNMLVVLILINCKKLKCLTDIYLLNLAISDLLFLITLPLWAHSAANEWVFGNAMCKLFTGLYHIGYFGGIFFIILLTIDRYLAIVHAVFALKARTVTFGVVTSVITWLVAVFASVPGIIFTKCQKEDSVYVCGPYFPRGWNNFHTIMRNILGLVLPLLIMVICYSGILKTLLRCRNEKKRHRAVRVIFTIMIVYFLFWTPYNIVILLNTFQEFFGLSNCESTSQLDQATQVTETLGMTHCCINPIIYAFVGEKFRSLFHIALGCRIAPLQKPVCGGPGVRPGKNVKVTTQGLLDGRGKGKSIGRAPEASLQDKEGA

[5] = Intrinsic clearance in dog hepatocytes; assay type: ADME, cell-based, Canis lupus familiaris, Hepatocyte
[6] = biological target: C-X-C chemokine receptor type 4 (Homo sapiens, UniProt P61073); assay: Agonist activity at CXCR4 (unknown origin); method in brief: as §2
Sequence of C-X-C chemokine receptor type 4 (P61073 whole entry): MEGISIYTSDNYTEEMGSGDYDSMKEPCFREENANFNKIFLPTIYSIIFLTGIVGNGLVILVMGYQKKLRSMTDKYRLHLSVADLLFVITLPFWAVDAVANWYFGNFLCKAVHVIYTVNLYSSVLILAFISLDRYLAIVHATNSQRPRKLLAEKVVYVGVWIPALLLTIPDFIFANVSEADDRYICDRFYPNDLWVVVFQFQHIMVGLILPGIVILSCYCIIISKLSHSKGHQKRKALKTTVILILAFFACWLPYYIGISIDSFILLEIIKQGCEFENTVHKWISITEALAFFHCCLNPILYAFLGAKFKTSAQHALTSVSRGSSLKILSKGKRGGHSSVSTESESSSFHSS

Canis familiaris [7] = assay: Dose normalized AUC (0 to infinity) in dog at 1.29 mg/kg, po measured up to 4 hrs post dose; assay type: ADME, organism-based, Canis lupus familiaris; settings: in vivo
[8] = Oral bioavailability in Wistar rat at 2.41 mg/kg measured up to 4 hrs after dose; assay type: ADME, organism-based; settings: in vivo
[9] = Intrinsic clearance in human hepatocytes; assay type: ADME, cell-based, Hepatocyte
[10] = biological target: C-X-C chemokine receptor type 2 (Mus musculus, UniProt P35343); assay: Antagonist activity at CXCR2 in C57 mouse whole blood assessed as inhibition of GROalpha-stimulated CD11b upregulation preincubated for 2 hr followed by GROalpha stimulation measured after 10 mins by FITC-staining based FACS analysis
Sequence of C-X-C chemokine receptor type 2 (Mus musculus, UniProt P35343) (P35343 whole entry): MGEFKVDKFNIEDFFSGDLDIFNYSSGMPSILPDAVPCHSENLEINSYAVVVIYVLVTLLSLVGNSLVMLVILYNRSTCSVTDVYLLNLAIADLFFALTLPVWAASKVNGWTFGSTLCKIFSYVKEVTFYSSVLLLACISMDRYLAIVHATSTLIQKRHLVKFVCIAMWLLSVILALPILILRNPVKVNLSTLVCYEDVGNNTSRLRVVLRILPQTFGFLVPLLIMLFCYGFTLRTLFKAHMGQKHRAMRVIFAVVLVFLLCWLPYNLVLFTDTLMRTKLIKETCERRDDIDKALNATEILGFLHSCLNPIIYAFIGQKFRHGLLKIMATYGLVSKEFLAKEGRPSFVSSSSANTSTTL

[11] = biological target: T2, CX3C chemokine receptor 1 (Homo sapiens, UniProt P49238); assay: Agonist activity at CX3CR1 (unknown origin); method in brief: as §2
T2 sequence (P49238 whole entry): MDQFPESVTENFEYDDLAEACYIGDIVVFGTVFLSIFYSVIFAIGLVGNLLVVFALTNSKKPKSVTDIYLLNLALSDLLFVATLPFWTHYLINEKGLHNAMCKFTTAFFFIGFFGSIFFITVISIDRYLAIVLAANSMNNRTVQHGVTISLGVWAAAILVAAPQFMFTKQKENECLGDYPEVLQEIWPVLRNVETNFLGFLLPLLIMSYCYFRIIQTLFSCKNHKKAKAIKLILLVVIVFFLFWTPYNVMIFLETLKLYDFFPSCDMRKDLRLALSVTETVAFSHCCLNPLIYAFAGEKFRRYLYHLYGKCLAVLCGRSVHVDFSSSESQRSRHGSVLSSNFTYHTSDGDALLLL

[12] = Volume of distribution at steady state in Wistar rat at 0.98 mg/kg, iv measured up to 4 hrs post dose; assay type: ADME, organism-based; settings: in vivo, read-out: Vdss
[13] = biological target: T3, C-X-C chemokine receptor type 3 (Homo sapiens, UniProt P49682); assay: Antagonist activity at CXCR3 (unknown origin); method in brief: as §2
T3 sequence (P49682 whole entry): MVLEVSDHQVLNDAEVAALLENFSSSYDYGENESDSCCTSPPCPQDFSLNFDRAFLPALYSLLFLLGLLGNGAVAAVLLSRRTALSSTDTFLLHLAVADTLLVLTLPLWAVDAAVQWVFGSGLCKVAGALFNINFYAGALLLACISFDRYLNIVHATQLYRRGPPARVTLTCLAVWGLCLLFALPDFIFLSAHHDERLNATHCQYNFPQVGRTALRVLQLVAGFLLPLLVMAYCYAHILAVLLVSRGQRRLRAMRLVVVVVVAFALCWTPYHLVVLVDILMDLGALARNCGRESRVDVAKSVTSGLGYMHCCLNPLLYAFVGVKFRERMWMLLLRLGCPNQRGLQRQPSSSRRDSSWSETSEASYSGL

[14] = biological target: C-C chemokine receptor type 5 (Homo sapiens, UniProt P51681); assay: Antagonist activity at CCR5 (unknown origin); method in brief: as §2
Sequence of C-C chemokine receptor type 5 (P51681 whole entry): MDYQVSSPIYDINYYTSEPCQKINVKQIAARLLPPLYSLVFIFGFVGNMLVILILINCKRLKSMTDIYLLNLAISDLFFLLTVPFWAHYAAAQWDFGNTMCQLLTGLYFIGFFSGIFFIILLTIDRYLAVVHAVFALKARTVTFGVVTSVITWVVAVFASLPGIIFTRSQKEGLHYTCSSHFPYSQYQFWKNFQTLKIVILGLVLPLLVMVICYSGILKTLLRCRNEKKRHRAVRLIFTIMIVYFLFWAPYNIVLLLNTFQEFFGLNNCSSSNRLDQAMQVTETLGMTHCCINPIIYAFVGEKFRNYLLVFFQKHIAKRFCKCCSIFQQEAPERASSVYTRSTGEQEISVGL

[15] = biological target: C-C chemokine receptor type 7 (Homo sapiens, UniProt P32248); assay: Antagonist activity at CCR7 (unknown origin); method in brief: as §2
Sequence of C-C chemokine receptor type 7 (P32248 whole entry): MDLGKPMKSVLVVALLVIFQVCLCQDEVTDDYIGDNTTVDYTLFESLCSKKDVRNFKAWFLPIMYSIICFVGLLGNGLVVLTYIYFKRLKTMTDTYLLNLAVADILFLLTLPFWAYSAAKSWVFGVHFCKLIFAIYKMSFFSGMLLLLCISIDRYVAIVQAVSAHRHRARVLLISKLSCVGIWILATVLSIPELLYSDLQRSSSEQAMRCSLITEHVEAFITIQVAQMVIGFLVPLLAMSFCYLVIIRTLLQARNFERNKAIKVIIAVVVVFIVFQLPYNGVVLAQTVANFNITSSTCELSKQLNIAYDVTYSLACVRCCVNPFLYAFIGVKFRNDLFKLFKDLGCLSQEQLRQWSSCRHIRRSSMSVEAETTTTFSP

[16] = Fraction unbound in Han-Wistar SOA rat model brain at 2 mg/kg administered via oral gavage by UPLC/MS/MS analysis; assay type: ADME, organism-based
[17] = biological target: C-C chemokine receptor type 9 (Homo sapiens, UniProt P51686); assay: Agonist activity at CCR9 (unknown origin); method in brief: as §2
Sequence of C-C chemokine receptor type 9 (P51686 whole entry): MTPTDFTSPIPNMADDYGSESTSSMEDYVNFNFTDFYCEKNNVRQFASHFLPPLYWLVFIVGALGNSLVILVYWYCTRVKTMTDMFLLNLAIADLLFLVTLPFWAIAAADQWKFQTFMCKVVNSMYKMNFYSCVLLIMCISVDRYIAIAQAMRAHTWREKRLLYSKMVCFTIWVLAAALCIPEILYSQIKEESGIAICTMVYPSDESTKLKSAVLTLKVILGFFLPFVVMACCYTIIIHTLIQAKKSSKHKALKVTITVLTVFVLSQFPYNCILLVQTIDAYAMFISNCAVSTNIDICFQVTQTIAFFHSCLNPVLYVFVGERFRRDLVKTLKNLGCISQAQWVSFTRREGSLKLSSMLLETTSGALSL

[18] = biological target: T2, CX3C chemokine receptor 1; assay: Antagonist activity at CX3CR1 (unknown origin); method in brief: as §2
Blood = assay: Dose normalized AUC (0 to 7 hrs) in Han-Wistar SOA rat model blood at 2 mg/kg administered via oral gavage by UPLC/MS/MS analysis; assay type: ADME, organism-based; settings: in vivo; method in brief: as §1
[19] = biological target: T4, Atypical chemokine receptor 3 (Homo sapiens, UniProt P25106); assay: Agonist activity at CXCR7 (unknown origin); method in brief: as §2
T4 sequence (P25106 whole entry): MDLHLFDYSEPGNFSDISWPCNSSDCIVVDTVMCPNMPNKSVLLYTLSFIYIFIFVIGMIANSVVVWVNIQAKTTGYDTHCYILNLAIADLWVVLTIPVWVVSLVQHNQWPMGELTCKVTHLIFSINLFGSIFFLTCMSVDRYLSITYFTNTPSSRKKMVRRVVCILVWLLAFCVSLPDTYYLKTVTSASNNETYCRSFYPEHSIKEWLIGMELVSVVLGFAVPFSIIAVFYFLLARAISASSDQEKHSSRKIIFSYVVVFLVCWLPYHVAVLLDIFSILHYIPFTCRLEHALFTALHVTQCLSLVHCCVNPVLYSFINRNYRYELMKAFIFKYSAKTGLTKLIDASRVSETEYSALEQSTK

[20] = Clearance in dog blood at 0.85 mg/kg, iv measured up to 4 hrs post dose; assay type: ADME, organism-based, Canis lupus familiaris
Canis familiaris [21] = assay: Dose normalized AUC (0 to infinity) in dog at 0.85 mg/kg, iv measured up to 4 hrs post dose; assay type: ADME, organism-based, Canis lupus familiaris; settings: in vivo
[22] = biological target: T3, C-X-C chemokine receptor type 3; assay: Agonist activity at CXCR3 (unknown origin); method in brief: as §2
[23] = Fraction unbound in Han-Wistar SOA rat model blood at 2 mg/kg administered via oral gavage by UPLC/MS/MS analysis; assay type: ADME, organism-based
[24] = biological target: T4, Atypical chemokine receptor 3; assay: Antagonist activity at CXCR7 (unknown origin); method in brief: as §2
[25] = Passive permeability in MDCK2-MDR1 cells transduced with BacMam2-BCRP at 3 uM after 90 mins by Transwell assay; assay type: ADME, cell-based, Canis lupus familiaris, MDCK-MDR1; settings: dog; read-out: permeability
Method in brief: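 MDCKII-MDR1 cells transduced with BacMam2-BCRP and grown in Transwells. Compound at 3 μM, in duplicate, was incubated 90 min A→B (and B→A) with and without GF120918 (5 μM, dual P-gp/BCRP inhibitor). Passive permeability (Pexact, nm/s) was calculated by an equation from earlier work. The permeability ratio is A→B permeability with GF120918 over A→B permeability without it.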

[26] = biological target: T5, C-X-C chemokine receptor type 2 (Homo sapiens, UniProt P25025); assay: Agonist activity at TEV protease cleavage site linked GAL4-VP16-fused recombinant human CXCR2 expressed in cells assessed as induction of beta-arrestin recruitment by CCF4-AM-fluorescence based FRET assay; assay type: cell-based
T5 sequence (P25025 whole entry): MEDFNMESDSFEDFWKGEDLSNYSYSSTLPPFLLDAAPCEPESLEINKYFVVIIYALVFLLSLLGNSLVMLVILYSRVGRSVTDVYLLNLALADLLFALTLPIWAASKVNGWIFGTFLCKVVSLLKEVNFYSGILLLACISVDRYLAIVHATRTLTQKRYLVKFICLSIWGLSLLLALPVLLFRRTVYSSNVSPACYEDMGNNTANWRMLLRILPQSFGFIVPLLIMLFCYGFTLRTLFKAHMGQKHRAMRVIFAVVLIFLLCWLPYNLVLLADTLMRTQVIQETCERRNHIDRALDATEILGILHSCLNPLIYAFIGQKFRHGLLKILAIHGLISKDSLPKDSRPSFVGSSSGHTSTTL
Method in brief: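 Part of an 18-receptor chemokine panel run in agonist and antagonist modes. Stable line carrying human CXCR2 linked to a TEV site and Gal4-VP16 was starved 24 h at 37 °C, 5% CO2, and incubated overnight with compound dispensed in DMSO. CCF4-AM substrate was loaded for 2 h at room temperature in the dark. Read-out was the background-subtracted 460/530 nm ratio, with sigmoidal curve fit.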

[27] = Clearance in Wistar rat blood at 0.98 mg/kg, iv measured up to 4 hrs post dose; assay type: ADME, organism-based
[28] = Unbound brain-to-blood concentration ratio in Han-Wistar SOA rat model at 2 mg/kg administered via oral gavage by UPLC/MS/MS analysis; assay type: ADME, organism-based; settings: read-out: K(p,uu,brain)
Method in brief: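 Male Han-Wistar rats given a single 2 mg/kg oral gavage as a suspension in DMSO:1% methylcellulose (1:99). Blood was taken by cardiac puncture under isoflurane at 0.25–7 h, diluted 1:3 with water, and brains were homogenized in 3-fold PBS. Samples were extracted by acetonitrile protein precipitation and quantified by UPLC/MS/MS. Kp = brain DNAUC0-7h/blood DNAUC0-7h; Kp,uu = Kp×Fu,br/Fu,bl.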

[29] = biological target: T1, C-C chemokine receptor type 8; assay: Antagonist activity at CCR8 (unknown origin); method in brief: as §2

bioavailability [1]: 76%
AUC/dose (Brain): 87.7 ng·h/g/mg/kg
EC50 [2]: > 10 µM
IC50 [3]: > 10 µM
EC50 [4]: > 10 µM
CLH [5]: 1.8 mL/min/g
EC50 [6]: > 10 µM
AUC/dose (Canis familiaris [7]): 2298 ng·h/mL/mg/kg
bioavailability [8]: 47%
CLH [9]: 0.79 mL/min/g
IC50 [10]: 0.0059 µM
EC50 [11]: > 10 µM
Vd [12]: 2.1 L/kg
IC50 [13]: > 10 µM
IC50 [14]: > 10 µM
IC50 [15]: > 10 µM
fraction unbound [16]: 0.123
EC50 [17]: > 10 µM
IC50 [18]: > 10 µM
AUC/dose (Blood): 651 ng·h/mL/mg/kg
EC50 [19]: > 10 µM
clearance [20]: 5.6 mL/min/kg
AUC/dose (Canis familiaris [21]): 2996 ng·h/mL/mg/kg
EC50 [22]: > 10 µM
fraction unbound [23]: 0.027
IC50 [24]: > 10 µM
Papp at 1.5 h, 3 µM [25]: 25.4 ×10⁻⁶ cm/s
EC50 [26]: > 10 µM
clearance [27]: 9.1 mL/min/kg
Kp uu [28]: 0.63
IC50 [29]: > 10 µM
Structure (SMILES): CC1=CCC[C@H]1NC(=O)Nc1ccc(Cl)c(S(=O)(=O)[C@@]2(C)CCOC2)c1O
